Publication PMC2854254 (Cell communication & adhesion, 2009)
Where two headings read alike, the source gives them in different places. Blank lines part the entries; values can stand above or below the molecule they belong to.

Columns and labels:
[1] = target: T1, mPanx1-GFP (Mus musculus, UniProt Q9JIP4); experiment: Whole cell patch clamp of depolarization-induced; assay type: cell-based
Summary of the method: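 Neuro2A cells in DMEM with 10% FCS, lipofectamine-transfected with mPanx1-GFP, recorded 24–36 h after replating. Whole-cell clamp at room temperature, held at −60 mV. Pipette CsCl/EGTA with 1 mM ATP. Currents evoked by 10-s ramps from −60 to +100 mV at 20-s intervals; kinetics from +100 mV current over 8.5 min. Test compound superfused at 1 nM–1 mM, washed out after a stable plateau. Dose-response curves; timing by ANOVA with Dunnett's test.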

[2] = target: untagged mPanx1 (Mus musculus, UniProt Q9JIP4); assay type: cell-based
Chain of untagged mPanx1 (Q9JIP4 whole entry, the tested form may be a part): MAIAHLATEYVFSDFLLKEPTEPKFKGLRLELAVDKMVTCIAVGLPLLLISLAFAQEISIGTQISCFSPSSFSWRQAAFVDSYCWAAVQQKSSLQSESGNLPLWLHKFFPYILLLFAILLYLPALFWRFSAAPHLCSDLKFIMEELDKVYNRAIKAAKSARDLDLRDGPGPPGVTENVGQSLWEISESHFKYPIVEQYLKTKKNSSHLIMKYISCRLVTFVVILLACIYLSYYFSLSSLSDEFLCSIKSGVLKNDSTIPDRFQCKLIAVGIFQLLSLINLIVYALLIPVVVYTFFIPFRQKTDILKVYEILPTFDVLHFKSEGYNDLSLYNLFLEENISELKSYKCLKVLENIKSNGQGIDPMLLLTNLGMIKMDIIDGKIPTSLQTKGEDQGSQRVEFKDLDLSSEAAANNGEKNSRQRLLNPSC
Summary of the method: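 Neuro2A cells transfected with untagged mPanx1 construct. Whole-cell recording at room temperature on cells held at −60 mV, with pH 7.4 external and CsCl/EGTA/ATP pipette solutions. Channels activated by 10-s voltage ramps from −60 to +100 mV. Test compound superfused during ramps, then washed out to test reversibility.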

[3] = target: T1, mPanx1-GFP; experiment: Inside-out single channel patch clamp on Rin-m cells transfected with Panx1-GFP; assay type: cell-based; conditions: for Effect on open time of Panx1-GFP channel: inside-out patch
Summary of the method: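 Rin-m cells grown in RPMI with 5% fetal calf serum, under passage 20. Transfected overnight with 2 μg mPanx1-GFP via lipofectamine, then replated 24–36 h. Inside-out single-channel recordings at room temperature on brightly fluorescent cells. Bath pH 7.4 NaCl/Hepes; pipette CsCl/EGTA with 1 mM ATP. Test compound perfused 20 s, then washed out. Mean channel open time compared before, during and after.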

[4] = system: adenosine receptors; conditions: ref Weiss et al., 2003; cited from earlier work
[5] = system: C×46 hemichannels and Panx1 channels; conditions: oocytes; ref Bruzzone et al, 2006; cited from earlier work
[6] = system: human erythrocytes; conditions: ref Skas et al, 2009; cited from earlier work
[7] = system: murine erythrocytes; conditions: ref Skals et al, 2009; cited from earlier work
[8] = system: astrocytes; conditions: nanomolar concentrations, ref Suadicani et al, 2006; cited from earlier work
[9] = system: Panx1; conditions: nanomolar concentrations, astrocytes; ref Iglesias et al, 2008, 2009; cited from earlier work
[10] = 100 nM, listed as mefloquine from Bioblocks
[11] = 100 nM, listed as mefloquine from Sigma

T1 sequence (Q9JIP4 whole entry, the tested form may be a part): as above

Time required for 50% blockade of Panx1 currents [1]: 1.5 min
Effect on Panx1-GFP currents evoked by depolarizing voltage ramps ([1]; 10 nM): similarly reduced
Effect on Panx1-GFP currents evoked by depolarizing voltage ramps ([1]; 100 nM): substantially reduced
Time at which current amplitudes were significantly reduced compared to control ([1]; 100 nM, currents at +100mV): 1.5 min
Effect on Panx1-GFP currents evoked by depolarizing voltage ramps [1, 10]: similarly reduced
Effect on Panx1-GFP currents evoked by depolarizing voltage ramps [1, 11]: not affected
Effect on Panx1-GFP currents evoked by depolarizing voltage ramps ([1]; 1μM): not affected
Effect on Panx1-GFP currents evoked by depolarizing voltage ramps ([1]; 100μM): only minimally blocked
Time required for 50% blockade of Panx1 currents ([1]; applied at 100nM): 0.5 min
Times less potent than erythro-mefloquine racemate from the two other sources ([1]; compared with Bioblocks and NCI-NIH racemate): 10,000 times
Effect on untagged Panx1 currents ([2]; 10 nM): similarly reduced
Effect on untagged Panx1 currents [2, 10]: similarly reduced
Effect on untagged Panx1 currents [2, 11]: not affected
Effect on untagged Panx1 currents ([2]; 1μM): not affected
Effect on open time of Panx1-GFP channel ([3]; 100nM perfused for 20 seconds): decreased
Effect on open time of Panx1-GFP channel ([3]; 1 μM): did not appreciably affect
Mean open time of Panx1 channel after washout ([3]; after washout of 100nM): restored
Compound: OC(c1cc(C(F)(F)F)nc2c(C(F)(F)F)cccc12)C1CCCCN1 (racemic) [(±)-erythro-(R*/S*)-mefloquine]

Compound: OC(c1cc(C(F)(F)F)nc2c(C(F)(F)F)cccc12)C1CCCCN1 (single isomer, unassigned; (-)) [(−)-erythro- enantiomer, (−)-erythro-(11S/2′R)-MFQ]
Binding to adenosine receptors [4]: bind

Effect on Panx1-GFP currents evoked by depolarizing voltage ramps ([1]; 1μM): prevented
Time required for 50% blockade of Panx1 currents ([1]; applied at 10μM): 1.5 min
Compound: O[C@H](c1cc(C(F)(F)F)nc2c(C(F)(F)F)cccc12)[C@H]1CCCCN1 [(−)-threo-(11R/2′R)-mefloquine]

Compound: CC1(C)[C@@H](OC(=O)CCC(=O)O)CC[C@]2(C)[C@H]3C(=O)C=C4[C@@H]5C[C@@](C)(C(=O)O)CC[C@]5(C)CC[C@@]4(C)[C@]3(C)CC[C@@H]12 [carbenoxolone]
Difference in potency for blockade between C×46 hemichannels and Panx1 channels [5]: 5–10 fold

Compound: O=C(O)c1ccccc1Nc1cccc(C(F)(F)F)c1 [flufenamic acid]
Difference in potency for blockade between C×46 hemichannels and Panx1 channels [5]: 5–10 fold

Compound: OC(c1cc(C(F)(F)F)nc2c(C(F)(F)F)cccc12)C1CCCCN1 (centres unmarked) [mefloquine]
Concentration required for prevention of HIyA-induced hemolysis [6]: above 10 μM
Concentration required for prevention of HIyA-induced hemolysis [7]: above 10 μM
Effect on dye uptake evoked by P2X7 receptor stimulation [8]: block
Effect on depolarization- and BzATP-evoked Panx1 currents [9]: inhibit
